# Experimental data as given in ChEMBL document CHEMBL1153573, “Synthesis of a series of N6-substituted adenosines with activity against trypanosomatid parasites” (Eur J Med Chem, 2009).
# pIC50: −log10 of the molar value.
# Test system: Trypanosoma brucei rhodesiense
# Assay: Antitrypanosomal activity against Trypanosoma brucei rhodesiense STIB 900 after 72 hrs by alamar blue based microplate assay
# Assay type: functional, organism-based
# Details: STIB 900, 72 h
# Summary of the method: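 Bloodstream-form T. b. rhodesiense STIB 900, 10⁴ per well, in minimum essential medium with 2-mercaptoethanol and 15% heat-inactivated horse serum. Serial dilutions spanning […]. Incubated 37 °C, 5% CO₂, 72 h. Resazurin (Alamar Blue) then added and incubation continued. Fluorescence read at ex 536/em 588 nm as percent of control, IC50 calculated. Melarsoprol standard.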
row,SMILES,pIC50
1,O=C(CCCc1ccc([N+](=O)[O-])cc1)NCCOCCNc1ncnc2c1ncn2[C@@H]1O[C@H](CO)[C@@H](O)[C@H]1O,4.05
2,COc1ccc(C(=O)NCCOCCNc2ncnc3c2ncn3[C@@H]2O[C@H](CO)[C@@H](O)[C@H]2O)cc1OC,< 3.77
3,O=C(CCCc1c[nH]c2ccccc12)NCCOCCNc1ncnc2c1ncn2[C@@H]1O[C@H](CO)[C@@H](O)[C@H]1O,4.42
4,O=C(NCCOCCNc1ncnc2c1ncn2[C@@H]1O[C@H](CO)[C@@H](O)[C@H]1O)c1ccc(F)c(F)c1,3.78
5,COc1cccc(CC(=O)NCCOCCNc2ncnc3c2ncn3[C@@H]2O[C@H](CO)[C@@H](O)[C@H]2O)c1,3.88
6,O=C(NCCOCCNc1ncnc2c1ncn2[C@@H]1O[C@H](CO)[C@@H](O)[C@H]1O)c1ccc(Oc2ccccc2)cc1,5.00
7,COc1ccc(CC(=O)NCCOCCNc2ncnc3c2ncn3[C@@H]2O[C@H](CO)[C@@H](O)[C@H]2O)cc1OC,5.04

# Other lines, results leading:
row,pIC50,SMILES
1,4.30,O=C(Cc1c(Cl)cccc1Cl)NCCOCCNc1ncnc2c1ncn2[C@@H]1O[C@H](CO)[C@@H](O)[C@H]1O
2,3.90,CC(C)=CC(=O)NCCOCCNc1ncnc2c1ncn2[C@@H]1O[C@H](CO)[C@@H](O)[C@H]1O
3,4.87,O=C(NCCOCCNc1ncnc2c1ncn2[C@@H]1O[C@H](CO)[C@@H](O)[C@H]1O)c1cccc(F)c1
4,4.07,O=C(NCCOCCNc1ncnc2c1ncn2[C@@H]1O[C@H](CO)[C@@H](O)[C@H]1O)C(c1ccccc1)c1ccccc1
5,5.40,O=C(CCCc1ccccc1)NCCOCCNc1ncnc2c1ncn2[C@@H]1O[C@H](CO)[C@@H](O)[C@H]1O
6,5.47,O=C(CCCOc1ccccc1)NCCOCCNc1ncnc2c1ncn2[C@@H]1O[C@H](CO)[C@@H](O)[C@H]1O
7,< 3.77,O=C(Cc1cccc2ccccc12)NCCOCCNc1ncnc2c1ncn2[C@@H]1O[C@H](CO)[C@@H](O)[C@H]1O
8,3.88,CC(=O)Nc1ccc(C(=O)NCCOCCNc2ncnc3c2ncn3[C@@H]2O[C@H](CO)[C@@H](O)[C@H]2O)cc1
